# B1: Epidermal growth factor (protein, UniProt P01133 23-1207, looked up)
# Pro-epidermal growth factor: PQHWSCPEGTLAGNGNSTCVGPAPFLIFSHGNSIFRIDTEGTNYEQLVVDAGVSVIMDFHYNEKRIYWVDLERQLLQRVFLNGSRQERVCNIEKNVSGMAINWINEEVIWSNQQEGIITVTDMKGNNSHILLSALKYPANVAVDPVERFIFWSSEVAGSLYRADLDGVGVKALLETSEKITAVSLDVLDKRLFWIQYNREGSNSLICSCDYDGGSVHISKHPTQHNLFAMSLFGDRIFYSTWKMKTIWIANKHTGKDMVRINLHSSFVPLGELKVVHPLAQPKAEDDTWEPEQKLCKLRKGNCSSTVCGQDLQSHLCMCAEGYALSRDRKYCEDVNECAFWNHGCTLGCKNTPGSYYCTCPVGFVLLPDGKRCHQLVSCPRNVSECSHDCVLTSEGPLCFCPEGSVLERDGKTCSGCSSPDNGGCSQLCVPLSPVSWECDCFPGYDLQLDEKSCAASGPQPFLLFANSQDIRHMHFDGTDYGTLLSQQMGMVYALDHDPVENKIYFAHTALKWIERANMDGSQRERLIEEGVDVPEGLAVDWIGRRFYWTDRGKSLIGRSDLNGKRSKIITKENISQPRGIAVHPMAKRLFWTDTGINPRIESSSLQGLGRLVIASSDLIWPSGITIDFLTDKLYWCDAKQSVIEMANLDGSKRRRLTQNDVGHPFAVAVFEDYVWFSDWAMPSVMRVNKRTGKDRVRLQGSMLKPSSLVVVHPLAKPGADPCLYQNGGCEHICKKRLGTAWCSCREGFMKASDGKTCLALDGHQLLAGGEVDLKNQVTPLDILSKTRVSEDNITESQHMLVAEIMVSDQDDCAPVGCSMYARCISEGEDATCQCLKGFAGDGKLCSDIDECEMGVPVCPPASSKCINTEGGYVCRCSEGYQGDGIHCLDIDECQLGEHSCGENASCTNTEGGYTCMCAGRLSEPGLICPDSTPPPHLREDDHHYSVRNSDSECPLSHDGYCLHDGVCMYIEALDKYACNCVVGYIGERCQYRDLKWWELRHAGHGQQQKVIVVAVCVVVLVMLLLLSLWGAHYYRTQKLLSKNPKNPYEESSRDVRSRRPADTEDGMSSCPQPWFVVIKEHQDLKNGGQPVAGEDGQAADGSMQPTSWRQEPQLCGMGTEQGCWIPVSSDKGSCPQVMERSFHMPSYGTQTLEGGVEKPHSLLSANPLWQQRALDPPHQMELTQ
# modifications: Pro-epidermal growth factor
# Tested on: HaCaT cells
# Assay: Proliferation of HaCaT keratinocytes, CCK-8
# Assay type: cell-based, human
# Settings: 100 μM, positive control, 72 h, 0.4 % serum
# Summary of the method: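 HaCaT keratinocytes, grown at 37 °C in DMEM with 10 % (v/v) FBS, were seeded at 5 × 10^3 cells/well and cultured for 24 h. They were then serum-starved for 24 h in DMEM with 0.4 % serum and exposed to test sample in the same medium for 72 h. After 2 h in 10 % CCK-8, A450 was read. Proliferative activity = (A2−A1)/(A3−A1) × 100 %, against untreated cells and cell-free blank; mean ± SD, n = 3.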
molecule,measurement,value
B1,cell viability (proliferation of HaCaT keratinocytes),106.76%
